Source: ChEMBL document CHEMBL5032510, “Identification of Novel Fused Heteroaromatics-Based MALT1 Inhibitors by High-Throughput Screening to Treat B Cell Lymphoma” (J Med Chem, 2021)
Activity calls are given as the source filed them. The calls are words filed in the database; no cut-off is given here.

Columns and labels:
[1] = target: T1, Mucosa-associated lymphoid tissue lymphoma translocation protein 1 (Homo sapiens, UniProt Q9UDY8); experiment: Inhibition of MALT1 (329-824 residues) (unknown origin) using PT14 as substrate incubated for 60 mins by fluorescence based assay
T1 sequence (Q9UDY8 whole entry): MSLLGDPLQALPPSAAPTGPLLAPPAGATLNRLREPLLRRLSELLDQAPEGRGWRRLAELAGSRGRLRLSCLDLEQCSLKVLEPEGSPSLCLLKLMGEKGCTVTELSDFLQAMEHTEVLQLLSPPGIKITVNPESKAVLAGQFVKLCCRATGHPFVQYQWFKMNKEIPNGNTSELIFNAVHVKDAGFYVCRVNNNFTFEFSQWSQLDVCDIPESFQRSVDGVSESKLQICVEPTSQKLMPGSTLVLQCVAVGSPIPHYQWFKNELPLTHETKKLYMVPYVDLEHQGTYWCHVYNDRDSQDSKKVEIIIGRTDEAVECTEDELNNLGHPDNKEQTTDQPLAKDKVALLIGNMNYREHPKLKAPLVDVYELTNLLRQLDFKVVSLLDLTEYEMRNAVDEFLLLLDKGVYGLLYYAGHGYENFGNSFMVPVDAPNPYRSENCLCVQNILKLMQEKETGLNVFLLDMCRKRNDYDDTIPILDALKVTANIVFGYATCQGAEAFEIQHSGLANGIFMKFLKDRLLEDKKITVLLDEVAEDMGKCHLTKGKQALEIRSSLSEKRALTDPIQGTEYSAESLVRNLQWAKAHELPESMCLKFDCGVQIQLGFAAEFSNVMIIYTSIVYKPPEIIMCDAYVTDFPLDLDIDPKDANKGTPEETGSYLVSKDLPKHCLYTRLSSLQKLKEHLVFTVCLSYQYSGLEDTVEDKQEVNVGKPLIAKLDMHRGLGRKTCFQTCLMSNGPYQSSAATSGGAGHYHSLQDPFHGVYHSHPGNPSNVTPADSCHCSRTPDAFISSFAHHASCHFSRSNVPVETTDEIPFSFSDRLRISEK

[2] = target: T1, Mucosa-associated lymphoid tissue lymphoma translocation protein 1; experiment: Inhibition of N-terminal his-tagged GCN4 leucine zipper fused human MALT1 […] expressed in Escherichia coli using Ac-LVSR-AMC as substrate by HTS assay
[3] = Antiproliferative activity against human HBL1 cells assessed as inhibition of cell growth incubated for 72 hrs by Celltiter-Glo luminescent assay; format: functional
Summary of the method: (§1)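 Exponentially growing cells were seeded at 1 × 10⁴ per 100 μL. HBL-1 and TMD8 were kept in RPMI with 10% FBS, 2 mM glutamine and 10 mM HEPES; OCI-LY1 in Iscove's medium with 20% FBS; all at 37 °C and 5% CO2. Cells were exposed to DMSO or 2-fold serial dilutions from 100 μM for 72 h, in triplicate on one plate. CellTiter-Glo luminescence was read after 1 h. Growth inhibition was calculated against control, accounting for initial cell number, and GI50 was fitted.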

[4] = tested on: TMD8; experiment: Antiproliferative activity against human TMD8 cells assessed as inhibition of cell growth incubated for 72 hrs by Celltiter-Glo luminescent assay; format: functional; summary of the method: as §1
[5] = tested on: OCI-Ly1; experiment: Antiproliferative activity against human OCI-Ly1 cells assessed as inhibition of cell growth incubated for 72 hrs by Celltiter-Glo luminescent assay; format: functional; summary of the method: as §1
[6] = target: T1, Mucosa-associated lymphoid tissue lymphoma translocation protein 1; experiment: Inhibition of MALT1 (340 to 789 residues) (unknown origin) using Ac-LRSR-AMC as substrate by fluorescence based analysis
Summary of the method: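 N-terminal His-tagged LZ-MALT1 expressed in E. coli, purified by Ni-NTA then gel filtration. Fluorescence read at 360/465 nm. IC₅₀ came from concentration–response curves; mean of three independent experiments.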

[7] = target: T1, Mucosa-associated lymphoid tissue lymphoma translocation protein 1; experiment: Inhibition of full length recombinant wild type MALT1 (unknown origin) using Ac-LVSR-AMC as substrate by HTS assay

Row | Structure (SMILES) | IC50 [1] [µM] | IC50 [2] [µM] | GI50 [3] [µM] | GI50 [4] [µM] | GI50 [5] [µM] | IC50 [6] [µM] | IC50 [7] [µM] | Activity [5]
1 | CO[C@@H](C)c1c(NC(=O)Nc2cnc(C(=O)N3CCCC3)c(Cl)c2)cnc2cc(Cl)nn12 | 0.005 |  |  |  |  |  |  | 
2 | COc1cccc(CNC(=O)c2sc(=S)n3c2[nH]c(=O)c2cc(Br)ccc23)c1 |  | 12.8 | 16.1 | 16.1 | 16.1 |  |  | 
3 | CC(C)[C@H](NC(=O)c1ccc(Br)cc1)C(=O)N1CCC[C@H]1C(=O)N[C@@H](CCCNC(=N)N)C(=O)CF |  |  |  |  |  | 0.01 |  | 
4 | COc1cc2c(=O)[nH]c3c(C(=O)Nc4cc(Cl)cc(Cl)c4)sc(=S)n3c2cc1OC |  | 14 | 2.2 | 6.3 | 14.2 |  |  | 
5 | O=C(NCc1ccccc1Cl)c1sc(=S)n2c1[nH]c(=O)c1cc(Br)ccc12 |  | 2.3 | 19 | 15 | 30 |  |  | 
6 | COc1ccc(OC)c(NC(=O)c2sc(=S)n3c2[nH]c(=O)c2cc(Br)ccc23)c1 |  | 6.9 | 11.7 | 11 | 12.9 |  |  | 
7 | COCCOc1nc(-c2ccc(Cl)c(Cl)c2)n(-c2ccc(NC(=O)CCl)cc2)n1 |  |  |  |  |  |  | 5.84 | 
8 | CCOc1ccc(OCC)c(NC(=O)c2sc(=S)n3c2[nH]c(=O)c2ccc(Cl)cc23)c1 |  | 4.7 | 12.1 | 12.1 | 25.6 |  |  | 
9 | COc1ccc(OC)c(NC(=O)c2sc(=S)n3c2[nH]c(=O)c2ccc(Cl)cc23)c1 |  | 5.2 | 8.2 | 8.4 | 20.7 |  |  | 
10 | COc1ccc(OC)c(NC(=O)c2sc(=S)n(-c3cccc(Br)c3)c2NC(=O)CCl)c1 |  | 4.6 | 1.8 | 1.2 | 12.7 |  |  | 
11 | O=C(NCc1ccccc1Cl)c1sc(=S)n2c1[nH]c(=O)c1cc(Cl)ccc12 |  | 5.3 | 25 | 33 |  |  |  | inactive
12 | O=C(NCc1cccs1)c1sc(=S)n2c1[nH]c(=O)c1cc(Br)ccc12 |  | 4.1 | 13 | 22 |  |  |  | inactive
13 | O=C(Nc1cc(Cl)cc(Cl)c1)c1sc(=S)n2c1[nH]c(=O)c1ccccc12 |  | 2.2 | 8 | 3.7 | 10 |  |  | 
14 | COc1ccccc1NC(=O)c1sc(=S)n2c1[nH]c(=O)c1cc(Cl)ccc12 |  | 6.1 | 17 | 17 | 23 |  |  | 
